From ChEMBL document CHEMBL3272112, “Cycloalkanones. 8. Hypocholesterolemic activity of long-chain ketones related to pentadecanone” (J Med Chem, 1976)

Tests used:
Rattus norvegicus [1] = assay: Toxicity in Sprague-Dawley rat assessed as food intake at 5 mg/kg/day measured after 1 week (reference value: 20.9 +/- 4.9 g/day); format: organism-based; conditions: in vivo, 168 h
Rattus norvegicus [2] = assay: Hypocholesterolemic activity in Sprague-Dawley rat assessed as serum cholesterol level at 50 mg/kg/day, po administered via intubation measured on day 4 by Liebermann-Burchard method relative to control; format: functional
Summary of the method: (§1)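 Male Sprague-Dawley rats given compound homogenized in 1% CMC once daily at 11:00 a.m. by oral intubation needle (0.2 cc), doses calculated on weekly body weights; tail-vein blood drawn 24 h after last dose; nonhemolyzed serum (30 μ) assayed by modified Liebermann-Burchard method; N = 8; % of control, mean ± SD; Student's t test.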

Rattus norvegicus [3] = assay: Toxicity in Sprague-Dawley rat assessed as food intake at 50 mg/kg/day measured after 1 week (reference value: 20.9 +/- 4.9 g/day); format: organism-based; conditions: in vivo, 168 h
Rattus norvegicus [4] = assay: Hypocholesterolemic activity in Sprague-Dawley rat assessed as serum cholesterol level at 1 mg/kg/day, po administered via intubation measured on day 4 by Liebermann-Burchard method relative to control; format: functional; summary of the method: as §1
Rattus norvegicus [5] = assay: Toxicity in Sprague-Dawley rat assessed as atrophy of vas deferens at 10 mg/kg/day administered for 16 days measured on day 16 post last dose; format: organism-based; conditions: in vivo, 384 h
Rattus norvegicus [6] = species: Rattus norvegicus; assay: Disruption of rat liver cell membrane assessed as unlysed cells at 25 mg per gram of tissue measured at 1 hr (reference value: 90 +/- 4%); format: functional
Summary of the method: (§2)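 Rat liver 10% homogenate in 0.25 M sucrose + 0.001 M EDTA, pH 7.2, incubated at 37°C with Hanke's buffer pH 7.2 and drug suspended in 1% CMC (dose as mg drug per g wet liver); turbidity read as absorbance at 660 nm over 0–4 hr, falling absorbance taken as lysis; expressed as % unlysed cells; vehicle 1% CMC control.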

Rattus norvegicus [7] = species: Rattus norvegicus; assay: Disruption of rat liver lysosomal membrane assessed as free acid phosphatase activity at 25 mg per gram of tissue measured after 1 hr (reference value: 100 +/- 16%); format: functional, tissue-based
Summary of the method: (§3)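 10% rat liver homogenate incubated with Hanke's buffer pH 7.2 and drug suspension in 1% CMC in a shaker at 37°C; aliquot removed after 1 hr and percent free (unbound) acid phosphatase activity determined as an index of lysosomal membrane rupture.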

Rattus norvegicus [8] = assay: Hypocholesterolemic activity in Sprague-Dawley rat assessed as serum cholesterol level at 5 mg/kg/day, po administered via intubation measured on day 10 by Liebermann-Burchard method relative to control; format: functional; summary of the method: as §1
Rattus norvegicus [9] = species: Rattus norvegicus; assay: Disruption of rat liver cell membrane assessed as unlysed cells at 10 mg per gram of tissue measured at 2 hrs (reference value: 77 +/- 8%); format: functional; summary of the method: as §2
Rattus norvegicus [10] = species: Rattus norvegicus; assay: Disruption of rat liver cell membrane assessed as unlysed cells at 5 mg per gram of tissue measured at 1 hr (reference value: 90 +/- 4%); format: functional; summary of the method: as §2
Rattus norvegicus [11] = assay: Toxicity in Sprague-Dawley rat assessed as food intake at 5 mg/kg/day measured after 2 weeks (reference value: 24.8 +/- 1.1 g/day); format: organism-based; conditions: in vivo, 336 h
Rattus norvegicus [12] = assay: Hypocholesterolemic activity in Sprague-Dawley rat assessed as serum cholesterol level at 50 mg/kg/day, po administered via intubation measured on day 16 by Liebermann-Burchard method relative to control; format: functional; summary of the method: as §1
Rattus norvegicus [13] = assay: Effect on serum triglyceride level in Sprague-Dawley rat at 20 mg/kg/day measured on day 14 (reference value: 100 +/- 21%); format: functional
Rattus norvegicus [14] = assay: Toxicity in Sprague-Dawley rat assessed as increase in epididymis and vas deferens weight at 10 mg/kg/day administered for 16 days measured on day 16 post last dose relative to total body weight (reference value: 0.22 +/- 0.04%); format: organism-based; conditions: in vivo, 384 h
Rattus norvegicus [15] = assay: Toxicity in Sprague-Dawley rat assessed as increase in body weight at 1 mg/kg/day administered for 16 days measured on day 16 post last dose (reference value: 195 +/- 16%); format: organism-based; conditions: in vivo, 384 h
Rattus norvegicus [16] = species: Rattus norvegicus; assay: Disruption of rat liver cell membrane assessed as unlysed cells at 25 mg per gram of tissue measured at 2 hrs (reference value: 77 +/- 8%); format: functional; summary of the method: as §2
Rattus norvegicus [17] = assay: Hypocholesterolemic activity in Sprague-Dawley rat assessed as serum cholesterol level at 20 mg/kg/day, po administered via intubation measured on day 16 by Liebermann-Burchard method relative to control; format: functional; summary of the method: as §1
Rattus norvegicus [18] = assay: Effect on serum triglyceride level in Sprague-Dawley rat at 10 mg/kg/day measured on day 16 (reference value: 100 +/- 21%); format: functional
Rattus norvegicus [19] = assay: Hypocholesterolemic activity in Sprague-Dawley rat assessed as serum cholesterol level at 1 mg/kg/day, po administered via intubation measured on day 16 by Liebermann-Burchard method relative to control; format: functional; summary of the method: as §1
Rattus norvegicus [20] = assay: Hypocholesterolemic activity in Sprague-Dawley rat assessed as serum cholesterol level at 20 mg/kg/day, po administered via intubation measured on day 4 by Liebermann-Burchard method relative to control; format: functional; summary of the method: as §1
Rattus norvegicus [21] = assay: Toxicity in Sprague-Dawley rat assessed as estrogenic activity at 10 mg/kg/day; format: organism-based; conditions: in vivo
Summary of the method: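 Weaned rats ovariectomized, left 3 days, then given 10 mg/kg/day test compound (or 10 μg/kg/day 17-ethinylestradiol as reference) for 3 days; killed, uterus removed, trimmed and weighed; expressed as % uterine weight of 1% CMC control, mean ± SD; Student's t test.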

Rattus norvegicus [22] = species: Rattus norvegicus; assay: Disruption of rat liver lysosomal membrane assessed as free acid phosphatase activity at 10 mg per gram of tissue measured after 1 hr (reference value: 100 +/- 16%); format: functional, tissue-based; summary of the method: as §3
Rattus norvegicus [23] = assay: Toxicity in Sprague-Dawley rat assessed as increase in vesicular gland weight at 10 mg/kg/day administered for 16 days measured on day 16 post last dose relative to total body weight (reference value: 0.118 +/- 0.062%); format: organism-based; conditions: in vivo, 384 h
Rattus norvegicus [24] = assay: Toxicity in Sprague-Dawley rat assessed as food intake at 1 mg/kg/day measured after 1 week (reference value: 20.9 +/- 4.9 g/day); format: organism-based; conditions: in vivo, 168 h
Rattus norvegicus [25] = assay: Toxicity in Sprague-Dawley rat assessed as change in kidney weight at 10 mg/kg/day administered for 16 days measured on day 16 post last dose relative to total body weight (reference value: 0.91 +/- 0.10%); format: organism-based; conditions: in vivo, 384 h
Rattus norvegicus [26] = assay: Hypocholesterolemic activity in Sprague-Dawley rat assessed as serum cholesterol level at 50 mg/kg/day, po administered via intubation measured on day 10 by Liebermann-Burchard method relative to control; format: functional; summary of the method: as §1
Rattus norvegicus [27] = assay: Hypocholesterolemic activity in Sprague-Dawley rat assessed as serum cholesterol level at 20 mg/kg/day, po administered via intubation measured on day 10 by Liebermann-Burchard method relative to control; format: functional; summary of the method: as §1
Rattus norvegicus [28] = assay: Toxicity in Sprague-Dawley rat assessed as atrophy of epididymis at 10 mg/kg/day administered for 16 days measured on day 16 post last dose; format: organism-based; conditions: in vivo, 384 h
Rattus norvegicus [29] = assay: Toxicity in Sprague-Dawley rat assessed as effect on protein level in liver at 10 mg/kg/day measured after 16 days (reference value: 100 +/- 5%); format: organism-based; conditions: in vivo, 384 h
Rattus norvegicus [30] = species: Rattus norvegicus; assay: Disruption of rat liver cell membrane assessed as unlysed cells at 10 mg per gram of tissue measured at 4 hrs (reference value: 17 +/- 4%); format: functional; summary of the method: as §2
Rattus norvegicus [31] = assay: Hypocholesterolemic activity in Sprague-Dawley rat assessed as serum cholesterol level at 10 mg/kg/day, po administered via intubation measured on day 10 by Liebermann-Burchard method relative to control; format: functional; summary of the method: as §1

CCCCCCCCCCCCCCC(C)=O
Activity (Rattus norvegicus [1]): 21.8 g/day | Activity (Rattus norvegicus [2]): 75% | Activity (Rattus norvegicus [3]): 22.5 g/day | Activity (Rattus norvegicus [4]): 82% | Activity (Rattus norvegicus [5]): Non-toxic | Activity (Rattus norvegicus [6]): 92% | Activity (Rattus norvegicus [7]): 116% | Activity (Rattus norvegicus [8]): 78% | Activity (Rattus norvegicus [9]): 77% | Activity (Rattus norvegicus [10]): 91% | Activity (Rattus norvegicus [11]): 26.3 g/day | Activity (Rattus norvegicus [12]): 68% | Activity (Rattus norvegicus [13]): 101% | Activity (Rattus norvegicus [14]): 0.24% | Activity (Rattus norvegicus [15]): 229% | Activity (Rattus norvegicus [16]): 85% | Activity (Rattus norvegicus [17]): 69% | Activity (Rattus norvegicus [18]): 120% | Activity (Rattus norvegicus [19]): 71% | Activity (Rattus norvegicus [20]): 74% | Activity (Rattus norvegicus [21]): Non-toxic | Activity (Rattus norvegicus [22]): 89% | Activity (Rattus norvegicus [23]): 0.121% | Activity (Rattus norvegicus [24]): 22.3 g/day | Activity (Rattus norvegicus [25]): 0.86% | Activity (Rattus norvegicus [26]): 74% | Activity (Rattus norvegicus [27]): 76% | Activity (Rattus norvegicus [28]): Non-toxic | Activity (Rattus norvegicus [29]): 107% | Activity (Rattus norvegicus [30]): 19% | Activity (Rattus norvegicus [31]): 72%
